AF4-AF9 inh – inhibitors of human MLL-AF4/AF9 interaction | P42568 | AlphaScreen, biotin-AF4 peptide binding to FLAG-AF9 | inhibition, % at 10 µM | actives 0.47% (n = 350,000);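 active means every replicate reaching a set inhibition limit, whatever the replicate mean, cut at about 25% in these data; inconclusive means mean inhibition reaches that limit but some replicates miss it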;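 further: 0% = plate neutral control median and 100% = total signal loss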
Target sequence (P42568 whole entry, looked up): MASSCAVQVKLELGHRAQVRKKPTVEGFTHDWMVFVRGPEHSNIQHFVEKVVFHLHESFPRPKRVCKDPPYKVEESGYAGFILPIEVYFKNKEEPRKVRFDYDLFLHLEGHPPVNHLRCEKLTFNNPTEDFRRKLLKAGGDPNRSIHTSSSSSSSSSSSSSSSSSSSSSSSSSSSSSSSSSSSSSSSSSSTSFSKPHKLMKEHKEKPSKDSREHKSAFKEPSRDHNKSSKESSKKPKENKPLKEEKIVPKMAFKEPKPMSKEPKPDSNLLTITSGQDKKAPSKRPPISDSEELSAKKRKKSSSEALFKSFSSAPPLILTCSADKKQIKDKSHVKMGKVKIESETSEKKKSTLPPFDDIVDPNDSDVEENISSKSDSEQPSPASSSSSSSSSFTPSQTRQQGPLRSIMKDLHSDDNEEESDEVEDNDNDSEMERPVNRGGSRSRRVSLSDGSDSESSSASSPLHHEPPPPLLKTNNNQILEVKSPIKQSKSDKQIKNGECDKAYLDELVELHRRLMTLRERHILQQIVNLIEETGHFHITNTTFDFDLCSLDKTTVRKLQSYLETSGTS
CaV13 FRET inh – Primary screen for inhibitors of IQ motif and Ca2+-dependent inactivation inhibitor domain binding in CACNA1D, Förster resonance energy transfer in living cells, …; HEK cells, CFP/YFP FRET ICDI-IQ, plate reader, 10 min; percent FRET-ratio fall versus neutral wells; inhibition, % at 12.3 µM; actives 0.098% (n = 340,000); AID 743397;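 active means mean replicate inhibition of at least 30% and at least 1% of replicates passing that level; inconclusive means only one of the two criteria is met; inactive means neither criterion is met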;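 further: 0% = median of the neutral control wells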
SIRT5 block – sirtuin-5 (human) deacylase inhibition | actives 1.1% (n = 330,000) | AID 652115 | Q9NXA8 | Purified SirT5, succinyl-peptide AMC, trypsin-coupled fluorescence | inhibition, % at 15 µM; in the data active means inhibition above about 15%; inconclusive means no clear call, values can overlap the other calls
S100A4 MyoIIA – S100A4-myosin IIA interaction inhibition | P26447 | S100A4/TAMRA-MyoIIA peptide fluorescence polarization | inhibition, % at 10.7 µM | actives 0.14% (n = 360,000) | AID 652163;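 active means mean inhibition of at least 70% across replicates, with every replicate also reaching that level; inconclusive means mean inhibition reaches 70% but some replicates fall short; inactive means mean inhibition below 70%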
Target sequence (P26447 whole entry, looked up): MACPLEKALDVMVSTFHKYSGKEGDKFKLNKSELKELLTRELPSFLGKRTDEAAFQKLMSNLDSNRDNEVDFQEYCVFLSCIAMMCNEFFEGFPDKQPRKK
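Material: S100A4 monomer (human). Medium: Calcium-containing HEPES buffer, pH 7.2. Probe or stimulus: labelled myosin peptide probe, 5 nM. Compound dosing: one concentration per compound. Timing: polarization read 5 min after assay mix addition, stable 5–60 min. Benchmarks: DMSO as neutral control, TFP as positive control.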
DENV2 CPE – inhibitors of DENV2 cytopathic effect | DENV2-infected cells, cytopathic effect rescue, plate reader | CPE inhibition, % at 9.99 µM | actives 1.7% (n = 350,000) | AID 651640; in the data active means CPE inhibition above about 20%, passing the limit was not always enough; inconclusive means no clear call, values can overlap the other calls; tested in BHK-21 cells;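 further: 0% = median of neutral control wells and 100% = median of positive control wells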
* hit, by the source's call; ? = inconclusive; nt = no result shown. Hits are enriched below; roughly 2.7% of the tested compounds scored in any of these assays.

SMILES | AF4-AF9 inh | CaV13 FRET inh | SIRT5 block | S100A4 MyoIIA | DENV2 CPE
Cc1noc(NS(=O)(=O)c2ccc(NC(=O)c3cnc4scc(C)n4c3=O)cc2)c1C | -9 | -3 | 15* | -6 | -2
CC(=O)Nc1cccc(/C(C)=N/Nc2ccc(S(=O)(=O)Nc3ccccc3C(=O)O)cc2[N+](=O)[O-])c1 | 4 | -5 | 21* | -12 | 8
COc1ccc2c3c(n(C)c2c1)[C@H](CO)N(C(=O)C1CC1)CC31CCN(C(=O)c2ccncc2)CC1 | 2 | nt | 8 | 1 | 32*
COc1cc(NC(C)CCCN)c2ncccc2c1 (configuration not stated) | 31* | -5 | -1 | 19 | 6
Cc1noc(C)c1S(=O)(=O)N(C)C[C@H]1OCCCC[C@H](C)Oc2ccc(NS(=O)(=O)c3cn(C)cn3)cc2C(=O)N([C@H](C)CO)C[C@@H]1C | -2 | nt | -5 | 1 | 15
Cc1ccc(SCC(=O)OC(C)C(=O)NCc2ccccc2)cc1 (configuration not stated) | 1 | -14 | 10 | -6 | 64*
CN(C)CCCNc1cc(O)c2ncccc2c1 | 76* | -12 | 0 | 26 | 57*
COc1ccc(C(CNC(=O)C(CC(C)C)NS(=O)(=O)c2ccc(C)cc2)N2CCOCC2)cc1 (configuration not stated) | 2 | -2 | 22* | 11 | -2
O=C(Nc1cc(F)ccc1F)N[C@@H]1C=C[C@H](CC(=O)N2CCc3ccccc3C2)O[C@H]1CO | -1 | nt | 3 | 0 | 2
O=S(=O)(N[C@@H]1CC[C@H](CCn2cc(C3CC3)nn2)O[C@@H]1CO)c1ccc(F)cc1 | -5 | nt | 0 | -1 | 10
C[C@H](CO)N1C[C@H](C)[C@@H](CN(C)Cc2cccnc2)Oc2cc(C#CC3CCCC3)ccc2S1(=O)=O | 6 | nt | 15* | -17 | 13
Nc1ncnc2c1ncn2[C@@H]1O[C@H](C(=O)N[C@@H](CCc2ccccc2)C(=O)N2CCN(C(=O)N3CCOCC3)CC2)[C@@H](O)[C@H]1O | nt | -3 | 2 | -3 | -10
COc1ccc(S(=O)(=O)Nc2ccc3c(c2)CC(=O)N([C@@H](C)CO)C[C@@H](C)[C@H](CN(C)C)O3)cc1 | -10 | nt | -2 | -6 | -5
Cc1ccc(C2CC(=O)C=C(NCC(C)C)C2)cc1 (configuration not stated) | 2 | -2 | 15* | -5 | -5
CC(NC(=O)c1c(N)[nH]c(C(=O)c2ccccc2)c1-c1ccccc1Br)c1cccc2ccccc12 (configuration not stated) | -3 | -5 | 0 | -6 | 6
CC=Cc1ccc2n(c1=O)C[C@H]1[C@H](CO)[C@@H](C(=O)N(C)C)[C@@H]2N1CC1CCCCC1 (mixture of isomers) | -1 | nt | 2 | 4 | 0
CCCC(=O)Nc1ccc2c(c1)C(=O)N(C)[C@H]1CC[C@H](CC(=O)Nc3ccc(F)cc3)O[C@@H]1CO2 | nt | nt | nt | nt | 1
COc1ccc(-c2cnc3c(c2)C(=O)N([C@@H](C)CO)C[C@@H](C)[C@H](CN(C)Cc2ccccc2)O3)cc1 | 5 | nt | -1 | -10 | 9
COc1ccc(C#Cc2ccc3c(c2)[C@H]2[C@H](CCN2C(=O)CC2CC2)[C@@H](CO)N3)cc1 | 4 | nt | 3 | 1 | 4
COc1ccc2c3c(n(C)c2c1)[C@H](CO)N(C(=O)CN1CCOCC1)CC31CCN(C(=O)Nc2cccc(F)c2)CC1 | 0 | nt | -1 | -40 | 33*
C[C@@H]1CCCCO[C@H](CN(C)C(=O)CCC(F)(F)F)[C@@H](C)CN([C@@H](C)CO)C(=O)c2cc(NC(=O)C3CCCCC3)ccc2O1 | -3 | nt | 18* | -5 | -1
CN(C)Cc1cn(CC[C@@H]2CC[C@H](NC(=O)Nc3ccc4c(c3)OCO4)[C@@H](CO)O2)nn1 | 0 | nt | 1 | 0 | 5
COc1ccc(CN(C)C[C@H]2OCCCC[C@H](C)Oc3ccc(NC(=O)Nc4ccc(F)cc4)cc3C(=O)N([C@H](C)CO)C[C@H]2C)cc1 | 12 | nt | -2 | 10 | -7
CC(C)(C)S(=O)N1Cc2cc(C(=O)NCc3ccc4c(c3)OCO4)nc(-c3cccc(C#CCC4CCCC4)c3)c2[C@@H]1CCO (some centres not stated) | 4 | nt | 4 | -28 | 49*
CNC(=O)C[C@@H]1CC[C@@H]2[C@@H](COc3ccc(NC(=O)c4ccc(F)c(F)c4)cc3C(=O)N2C)O1 | -2 | nt | 8 | -4 | -3
SMILES | AF4-AF9 inh | CaV13 FRET inh | SIRT5 block | S100A4 MyoIIA | DENV2 CPE
COc1ccc(CCN=C(N)NS(=O)(=O)c2ccc(F)cc2)cc1 | 0 | 73* | -5 | -2 | -2
O=C(c1ccccn1)N1CC(=O)N2[C@H](C1)[C@H](c1ccc(C#Cc3ccccc3)cc1)[C@@H]2CO | 1 | nt | 0 | 19 | 0
CO[C@H]1CN(C)C(=O)c2cc(NS(=O)(=O)c3ccccc3)ccc2OC[C@H](C)N(C(=O)NC(C)C)C[C@H]1C | -12 | nt | -1 | 4 | 17
O=C(NN1C(=O)/C(=C/C=C/c2ccco2)SC1=S)c1ccccc1O | 3 | -3 | 46* | -8 | 7
C[C@H](O)C#Cc1ccc2c(c1)O[C@@H](CN(C)Cc1ccccc1)[C@@H](C)CN([C@@H](C)CO)S2(=O)=O | -1 | nt | -2 | -27 | -6
CN(C)c1ccc(NC(=O)Nc2nc(C(N)C3CCCCC3)cs2)cc1 (configuration not stated) | 57* | -2 | -3 | -2 | 4
C[C@H](CO)N1C[C@H](C)[C@H](CN(C)Cc2cccc(C(F)(F)F)c2)OCc2ccccc2-c2ccccc2C1=O | 2 | nt | 20* | -7 | -1
CCCC(=O)Nc1ccc2c(c1)C(=O)N(C)C[C@@H](OC)[C@H](C)CN(C(=O)c1ccccc1F)[C@@H](C)CO2 | 0 | nt | 0 | 6 | 44*
C[C@H](CO)N1C[C@H](C)[C@@H](CN(C)Cc2ccc3c(c2)OCO3)Oc2cc(-c3cccc(C(=O)N(C)C)c3)ccc2S1(=O)=O | 1 | nt | 18* | 6 | 15
C[C@H]1CN([C@@H](C)CO)S(=O)(=O)c2ccc(-c3cccc(C(=O)N(C)C)c3)cc2O[C@@H]1CN(C)Cc1ccc2c(c1)OCO2 | 3 | nt | 15* | 8 | 1
C[C@H](CO)N1C[C@H](C)[C@@H](CN(C)S(=O)(=O)c2ccc(Cl)cc2)OCc2ccccc2-c2ccccc2C1=O | 6 | nt | nt | 6 | -4
C/C=C/c1ccc([C@@H]2[C@H]3CN(C(=O)Nc4ccc(OC)cc4)CCCCN3[C@H]2CO)cc1 | 4 | nt | 6 | 15 | 5
CO[C@H]1CN(C)C(=O)c2ccc(NC(=O)Nc3cccc(Cl)c3)cc2OC[C@H](C)NC[C@H]1C | 7 | nt | 2 | -6 | -7
Cc1ccc(C(O)c2ncc(-c3ccc4ccccc4c3)[nH]2)cc1 (configuration not stated) | -1 | -9 | -3 | -4 | 76*
O=c1oc(CCO)cc2ccc(C#Cc3ccsc3)cc12 | -4 | -9 | 17* | -3 | 16
O=C(Nc1ccc(F)cc1)N[C@@H]1CC[C@@H](CCn2cc(-c3ccc(F)cc3)nn2)O[C@H]1CO | -21 | nt | 5 | 3 | 22*
C[C@@H]1CN([C@@H](C)CO)C(=O)c2cc(C3=CCCC3)cnc2O[C@@H]1CN(C)Cc1ccc(C(=O)O)cc1 | -6 | nt | 4 | -17 | 25*
CCCC#Cc1ccc2c(c1)O[C@@H](CN(C)C(=O)Nc1ccccc1F)[C@H](C)CN([C@@H](C)CO)S2(=O)=O | 1 | nt | 17* | -3 | 3

Screening results as filed in PubChem BioAssay.
